Data reported in ChEMBL document CHEMBL4513216, “Probing the Open Global Health Chemical Diversity Library for Multistage-Active Starting Points for Next-Generation Antimalarials” (ACS Infect Dis, 2020).

Assay: Toxicity liver stage against HepG2, at 10uM
Type: cell-based
Set-up: test concentration 10 uM, cell line HepG2-A16-CD81EGFP
Conditions: human, HepG2-A16-CD81EGFP cells; read-out: INHIBITION
Outline: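 Uninfected HepG2-A16-CD81EGFP cells, 3 × 10^3 per well, 1536-well, plated on prespotted compound at 10 μM final, parasite-free screening media added to match infected plates; puromycin 10 μM positive, DMSO 0.5% negative; run in parallel with 48 h PbLuc assay at 37 °C, 5% CO2; viability by CellTiter-Glo luminescence, normalized to controls.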

SMILES	cytotoxicity at 10 µM [%]
CC(C)(C)c1cn(C[C@H]2CC3CCN2C[C@@H]3C(=O)N2CCOCC2)nn1 (stereo partly specified)	-3.37
COC1CN(CCO)S(=O)(=O)c2ccccc21 (stereo unspecified)	3.54
O=C(NC1CC1)c1nc(COc2ccc3c(c2)OCO3)no1	3.97
COC(=O)N1CCC(CNC(=O)C2CCN(S(C)(=O)=O)CC2)CC1	-2.72
Cc1cc(C(=O)NCC(Cc2cccc(F)c2)N2CCCCC2=O)no1 (stereo unspecified)	2.68
CC(C)S(=O)(=O)NCC(Cc1cccc(F)c1)N1CCNC1=O (stereo unspecified)	-1
CC(=O)c1ccc(S(=O)(=O)NCC2CCN(c3cnccn3)CC2)cc1	0.723
N#Cc1ccc2c(c1)CN(C(=O)C1CC=CC1)C2c1cnco1 (stereo unspecified)	-0.0499
O=C(NC1CCCC1)NC1CCc2[nH]c(=O)ccc2C1 (stereo unspecified)	7.91
CN1CCc2c(C#N)c(NCCN3CCOCC3)n3cnnc3c2C1	-2.84
Cn1c(=O)n(C)c2cc(C3SCC(=O)Nc4ccsc43)ccc21 (stereo unspecified)	4.49
O=C([C@H]1C[C@H]2OCC[C@H]2N(C(=O)c2ccncc2)C1)N1CCCCO1	-6.77
N#Cc1cc(C#N)c(SCC(=O)Nc2ccc(F)cc2)nc1N	-0.506
O=C(c1cccc(-n2cnnc2)c1)N1C[C@@H](O)[C@H](N2CCOCC2)C1	2.26
COCCNc1ccc(CC2CCCN(C3CCCC3)C2)nn1 (stereo unspecified)	3.07
Cc1nc(N)cc(C2CN(C(=O)c3cscn3)CCO2)n1 (stereo unspecified)	7.03
c1cc(-c2cncc(C3CCNCC3)n2)n[nH]1	3.42
COc1ccc(CN2CCC(c3nccnc3-n3ccnc3)CC2)cc1	-27.4
CN(C)Cc1ccnc(C2CN(Cc3nccs3)CCO2)n1 (stereo unspecified)	-2.61
CNC(=O)C1(c2cnccn2)CCCN1C(=O)c1ccccc1 (stereo unspecified)	-20.6
CNc1cccc(C2CCCN(C(=O)c3cccnc3)C2)n1 (stereo unspecified)	-16.6
CN(C)Cc1ccnc(C2CCCN2Cc2ccc3ncccc3c2)n1 (stereo unspecified)	0.026
COc1cc2nc3n(c(=O)c2cc1OC)CCN(C(=O)C1CC1)CC3	-13.6

SMILES	cytotoxicity at 10 µM [%]
O=C(c1ccc2c(c1)OCO2)N1CCC(C(=O)O)(c2ccccc2)CC1	7.33
O=C1NC2(Cc3ccccc31)CN(CC1CCOCC1)C2	14
Cc1cc(C2CCCN2C(=O)COc2ccc(CC#N)cc2)on1 (stereo unspecified)	-49.6
CCN(Cc1cccc(C(N)=O)c1)c1ccccc1	2.91
COc1ccc2c(c1)OCC(CNC1CCc3ncnn3C1)=C2 (stereo unspecified)	4.4
CC(C(=O)Nc1cccc(C(F)(F)F)c1)N(C)CCN1CCOCC1 (stereo unspecified)	9.54
N#Cc1ccc(Cl)cc1N1CCC(OC2CCOCC2)CC1	3.99
Cc1cc(C2CCCN2C(=O)CN2CCc3ccccc32)on1 (stereo unspecified)	2.74
CCC(=O)NC(c1ccc(C)cc1)c1cccc(S(C)(=O)=O)c1 (stereo unspecified)	-7.62
Cc1noc(C)c1CS(=O)(=O)CC(=O)NCCc1ccccc1	-5.83
CC(C)n1nc2c(cc1=O)CN(c1nc3ccccc3s1)CC2	-1.99
COC(C(=O)NC1CCN(S(C)(=O)=O)CC1)c1ccccc1 (stereo unspecified)	-4.68
CS(=O)(=O)CCC(=O)Nc1cc(Cl)c(Cl)cn1	4.52
CC(=O)N(Cc1ncc(C)o1)C1CCN(Cc2nnc(C3CC3)o2)C1 (stereo unspecified)	5.08
CC(C)n1c(C2CCCN(CC(=O)NC3CC3)C2)nc2ccccc21 (stereo unspecified)	-5.54
Clc1cnccc1N1CCCOCC1	-0.625
CSc1ccc(C(CNC(C)=O)N2CCc3sccc3C2)cc1 (stereo unspecified)	6.84
Cn1cc(Br)cc(NC(=O)CC(C)(C)C)c1=O	5.82
Cc1nn(C)c(C)c1CCC(=O)Nc1nnc(C2CC2)s1	-10.1
c1ccc(-n2nnnc2CNCc2ccc3c(c2)OCCO3)cc1	9.35
CCC(C(=O)NCC1CCN(c2ccncc2)CC1)N(C)C (stereo unspecified)	15
Cc1ccc(N2CCC(NCc3cnc(C4CCC4)s3)CC2)nc1	6.75
Cc1cccc(C2CCCN2Cc2nc(N)nc(N(C)C)n2)c1C (stereo unspecified)	-12.5

SMILES	cytotoxicity at 10 µM [%]
Cc1nc(NC(=O)NC(CS(C)(=O)=O)c2ccccc2)sc1C (stereo unspecified)	-1.32
CN1CCN(c2ccc(Cl)cc2NC(=O)c2ccco2)CC1	-2.14
CN1CCN(c2ccccc2NC(=O)NCCc2ccc(O)cc2)CC1	-0.37
CC(=O)c1cccc(S(=O)(=O)N2CCC(c3n[nH]c(C)n3)CC2)c1	-5.83
COc1cncc(N2CCN(Cc3cccn3C)CC2)n1	6.09
COc1cccc(CC2CCCN2CC(N)=O)c1 (stereo unspecified)	-55.6
CCN(CCC(=O)OC)S(=O)(=O)c1cnc2c(c1)c(C)nn2C	-15.2
COCCN1CCC(c2nc3ccccc3[nH]2)CC1	0.575
CCCn1nnnc1CN(c1ccc(C)cc1)C(C)C	4.15
Cc1cc(CN2CCc3nn(C(C)C)c(=O)cc3C2)no1	-13.8
CN(Cc1ccc(OC(F)F)cc1)C(=O)CS(=O)(=O)c1ccc(Cl)cc1	5.19
Cc1cc(CNC(=O)NC(C)c2ccc(N3CCOCC3)cc2)no1 (stereo unspecified)	-17.4
O=C(NCC1CC1)C1CN(C(=O)NC2CCCC2)Cc2cncn2C1 (stereo unspecified)	-106
O=C(Nc1ccccc1)c1cc2n(n1)CCCN(C(=O)N1CCCC1)C2	-70.3
CCc1noc(C2CC(=O)N(CCN(C)C)C2)n1 (stereo unspecified)	-10.1
O=C(c1cccc(Cl)c1)N1CC[C@@H](N2CCC(O)CC2)[C@H](O)C1	-1.61
CC(C)N(Cc1c[nH]nc1-c1ccc2c(c1)OCO2)Cc1nccn1C	-7.8
CC(C)c1cc(C(=O)N2CCNCC2C(=O)NCc2ccncc2)on1 (stereo unspecified)	-7.6
O=C(C(c1ccc(F)cc1)N1CCCCC1)N1CCn2cncc2C1 (stereo unspecified)	-0.628
CCOc1ncccc1-c1cc2c(cc1C(N)=O)OCO2	-0.421
O=C(Cn1cccn1)N1CCC(Cn2cc(-c3ccsc3)nn2)CC1	-0.554
CC(=O)N[C@@H]1Cc2ccccc2[C@H]1Nc1cc(C2CC2)ncn1	-45.2
CC(Cn1cccn1)n1cnc2ccc(F)cc2c1=O (stereo unspecified)	0.956

SMILES	cytotoxicity at 10 µM [%]
CCc1ccc(CN(C)Cc2nc(-c3cnccn3)no2)nc1	3.57
Cn1ncc2c(N3CCS(=O)(=O)CC3)nc(-c3cccnc3)nc21	4.38
CCc1nnc(CN(C)Cc2cccc(C(=O)Nc3ccnn3C)c2)o1	-3.7
COC[C@@]12CC[C@@H](N3CCOCC3)C[C@H]1CCN(c1ncccc1F)C2	-3.47
COCC(Nc1nc(N(C)C)nc2c1CCNCC2)c1ccccn1 (stereo unspecified)	1.58
CN1CCC(n2nc(Cc3cccc(Cl)c3)nc2Cn2ccnc2)CC1	10.8
O=C(NC1CCCN(CCCc2ccccc2)C1)c1ccc(Cl)s1 (stereo unspecified)	57.5
CCC[C@@H]1CN(Cc2cc3c(cc2OC)OCO3)C[C@H]1C(=O)O	-2.7
CS(=O)(=O)N1CCC(Oc2ccc(C(=O)NCC3CCC3)cc2Cl)CC1	12
CSc1ccc(C(C(=O)O)N2CCCC2)cc1 (stereo unspecified)	1.16
CNC(=O)C1(N(C)CCc2ccccc2)Cc2ccccc2C1	11.5
Cc1cc(NCCCc2c(C)noc2C)nc(N)n1	12
c1ccc(CCCn2cc(-c3nc(CN4CCOCC4)no3)nn2)cc1	2.14
Cc1ccc(C(=O)N2CCC3(CC2)c2ccccc2[C@@H](N)[C@@H]3O)cc1F	-0.685
O=C(O)c1ccnc(-c2ccnc(COc3cccc(F)c3)n2)c1	-2.31
CNc1nc(C(=O)N2CCN(c3cc(C)nc(C)c3)CC2)cs1	3.78
Cc1cc2cc(C(=O)N3CCN(CCO)[C@@H]4CS(=O)(=O)C[C@@H]43)ccc2o1	-0.357
CC1CCN(CC2(O)CCCN(Cc3cccc(F)c3F)C2=O)CC1 (stereo unspecified)	0.801
COc1cccc(-c2ncc(CN3CCOCC(O)C3)s2)c1 (stereo unspecified)	-7.19
CN(C)Cc1cn(CC2CCCN(c3nccc4occc34)C2)nn1 (stereo unspecified)	-9.67
CCC(C(=O)NCc1cccnc1)N(c1cccc(C)c1)S(C)(=O)=O (stereo unspecified)	2.57
Cc1cc(C)nc(N2CCC(NCCSc3nnnn3C)CC2)n1	-6.88
COCC(=O)NCc1cccnc1-n1cnc2ccccc21	-2.8

SMILES	cytotoxicity at 10 µM [%]
Cc1cc(N2CCN(Cc3ccc(C)o3)CC2)cc(C)n1	-6.61
CN(Cc1cnn(C)c1)C(=O)NCc1cc(Br)cs1	-10.1
CCn1cc(NC(=O)NCC(c2ccc(OC)cc2)N(C)C)cn1 (stereo unspecified)	-2.4
CCSc1ccc(NC(=O)N2CCCC2c2ccncc2)cn1 (stereo unspecified)	-8.88
CN(Cc1ccsc1)C(=O)c1cccc(S(=O)(=O)NC(C)(C)C)c1	-8.03
NC(=O)CN1CCC(NC(=O)Nc2nccs2)CC1	-5.9
CCc1nnc2n1CCN(Cc1csc(-c3ccc(C)o3)n1)C2	-1.5
Cc1nc(Nc2cnccn2)cc(C2CCCN2)n1 (stereo unspecified)	-9.46
COc1ccc(CNC(=O)N2CCN(CC(O)C3CC3)CC2)cc1 (stereo unspecified)	7.11
COc1ccc(CN(Cc2cncn2C)CC2CCCO2)cc1 (stereo unspecified)	-4.47
Cc1cccc(CN(Cc2cccnc2)C2CC(C)(C)NC(C)(C)C2)n1	-5.11
Cn1cc(N2C[C@@H]3CN(Cc4ccccn4)C[C@@H]3C2=O)cn1	-95.6
Cc1cnccc1-c1cnn(CCNC(=O)c2ccccn2)c1C1CC1	56.3
Cc1csc(CN2CCC[C@]3(C[C@H](Oc4ccccn4)CO3)C2)n1	-14
Cc1cc(N(C)C)nc(C2CCNC2)n1 (stereo unspecified)	0.812
Cc1ccc(N2CC[C@H]3OCC[C@@]3(C(=O)NC(C)C)C2)nn1	-11.7
Cn1cccc1C(=O)N[C@H]1CN(Cc2ccoc2)[C@@H]2CCCO[C@H]12	-88.7
Cc1ccc(CN2CCc3ncnc(C4CC4)c3CC2)s1	4.63
CNCc1cc(F)ccc1Oc1ccc(Cl)cc1	-8.74
